The format of series [1] is in vivo, human. Particulars: for Tmax / concentration at 2 h / half-life: human, po; for AUC0-t: single oral tablet 4/1.25 mg, fasting, mean ± SD. Put shortly:
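Ten healthy Chinese volunteers, fasted at least 10 h overnight, took one oral ACE-inhibitor/diuretic combination tablet (4 mg/1.25 mg) with 240 mL warm water. Blood was drawn into two K2EDTA tubes pre-dose and at 0.25–48 h. One tube was spun (3000 rpm, 10 min) for plasma and the other kept as whole blood, both stored at −80 °C. Parent drugs were extracted by acetonitrile precipitation and the metabolite by 14% perchloric acid, then measured by LC-MS/MS against internal standard. AUC0-t ran to 6 h for the ACE inhibitor and to 48 h otherwise.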

For series [2] the following is noted: cited from earlier work.
For series [3] the following is noted: cited from earlier work. The source holds these as a separate data set.
The mark [4] stands for this setting: whole blood, dose 1.5 mg, indapamide sustained-release tablets, ref 11.
[5] abbreviates: whole blood, dose 1.5 mg, indapamide sustained-release tablets, ref 21.

Like-named read-outs stand apart in the source and are kept apart here.

Consider `CCC[C@H](N[C@@H](C)C(=O)N1[C@H](C(=O)O)C[C@@H]2CCCC[C@@H]21)C(=O)OCC` [Perindopril, perindopril], for which the Tmax was 0.65 ± 0.1 h in series [1] (plasma); 0.7 ± 0.2 h in series [1] (whole blood); 0.66 ± 0.2 h in series [2] (plasma, dose 4 mg, ref 16); 0.66 ± 0.2 h in series [2] (plasma, dose 4 mg, ref 22); 0.75 h in series [2] (plasma, dose 4 mg, ref 24). Moreover, the concentration at 2 h in series [1] (plasma) came out at 11.1 ng/mL; in series [1] (whole blood) it was 7.35 ng/mL. Also, the half-life in series [1] (plasma) is 0.96 ± 0.3 h; in series [1] (whole blood), 1.11 ± 0.4 h. In addition, the AUC0-t in series [1] (plasma, t = 6 h) is 51.4 ± 12.8 ng·h/mL; in series [2] (plasma, dose 4 mg, t = 5 h), 70.3 ± 14.4 ng·h/mL; in series [2] (plasma, dose 4 mg, t = 96 h), 41.7 ± 10.0 ng·h/mL; in series [2] (plasma, dose 4 mg, t = 120 h) it was 106 ± 32 ng·h/mL. In addition, the peak concentration (Cmax) in series [2] (plasma, dose 4 mg, ref 16) was 36.5 ± 11.4 ng/mL; in series [2] (plasma, dose 4 mg, ref 22), 63.9 ± 18.0 ng/mL; in series [2] (plasma, dose 4 mg, ref 24), 72 ± 20 ng/mL. The Binding in blood result in series [3] is “bind mainly to plasma protein in blood”.
With `CC1Cc2ccccc2N1NC(=O)c1ccc(Cl)c(S(N)(=O)=O)c1` (stereo not shown) [Indapamide, indapamide], the Tmax in series [1] (plasma) is 1.8 ± 0.8 h; in series [1] (whole blood) it was 1.6 ± 0.6 h; in series [2] (whole blood, dose 1.25 mg) it was 2.4 ± 1.1 h; in series [2] (setting [4]), 10.3 ± 5.3 h; in series [2] (setting [5]), 8.0 ± 3.0 h. Besides, the concentration at 2 h in series [1] (plasma) worked out at 5.32 ng/mL; in series [1] (whole blood), 14.9 ng/mL. For the same molecule, the values for the half-life in series [1] (plasma) and in series [1] (whole blood) were 13.4 ± 2.4 h and 13.5 ± 1.6 h, respectively. The AUC0-t is on record as 882 ± 126 ng·h/mL in series [1] (whole blood, t = 48 h); 1152 ± 429 ng·h/mL in series [2] (whole blood, dose 1.25 mg, t = 96 h); 1318 ± 303 ng·h/mL in series [2] (whole blood, dose 1.5 mg, indapamide sustained-release tablets, t = 96 h, ref 11); 1268 ± 279 ng·h/mL in series [2] (whole blood, dose 1.5 mg, indapamide sustained-release tablets, t = 96 h, ref 21). The maximum concentration (Cmax) was 43.6 ± 16.1 ng/mL in series [2] (setting [4]) and 41.1 ± 7.6 ng/mL in series [2] (setting [5]). The “Binding to the red blood cell” value in series [3] is recorded as “high binding to the red blood cell”.
With `CCC[C@H](N[C@@H](C)C(=O)N1[C@H](C(=O)O)C[C@@H]2CCCC[C@@H]21)C(=O)O` [Perindoprilat, perindoprilat], the Tmax in series [1] (plasma) is 6.4 ± 1.3 h; in series [1] (whole blood) it was 5.8 ± 1.1 h; in series [2] (plasma, dose 4 mg, ref 22) it was 6.3 ± 1.2 h; in series [2] (plasma, dose 4 mg, ref 23), 4.3 ± 2.9 h; in series [2] (plasma, dose 4 mg, ref 24), 6 h. For the same molecule, the results for the concentration at 2 h in series [1] (plasma) and in series [1] (whole blood) were 2.49 ng/mL and 1.31 ng/mL, respectively. The half-life in series [1] (plasma) is 17 ± 6.5 h; in series [1] (whole blood), 18.2 ± 7.3 h. Besides, the AUC0-t in series [1] (plasma, t = 48 h) is recorded as 108 ± 34.7 ng·h/mL; in series [2] (plasma, dose 4 mg, t = 72 h, ref 22) it was 111 ± 18.4 ng·h/mL; in series [2] (plasma, dose 4 mg, t = 72 h, ref 23) it was 92 ± 30 ng·h/mL; in series [2] (plasma, dose 4 mg, t = 120 h), 191 ± 76 ng·h/mL. In addition, the Cmax in series [2] (plasma, dose 4 mg, one significant digit) is 5 ± 2 ng/mL; in series [2] (plasma, dose 4 mg, ref 22), 5.91 ± 2.9 ng/mL; in series [2] (plasma, dose 4 mg, ref 24), 4.9 ± 2.7 ng/mL.

As a reminder, the Tmax is the time at which the peak concentration occurs. In general, half-life refers to how long it takes for the measured level to halve. As a reminder, the Cmax is the maximum level reached in the sampled fluid or tissue.

Values taken from publication PMC6190495 (Journal of Pharmaceutical Analysis, 2018).
